From ChEMBL document CHEMBL1145973 (J Med Chem, 2003)

Assays:
Mu-type opioid receptor [1] = molecular target: T1, Mu-type opioid receptor (Homo sapiens, UniProt P35372); test: Efficacy for Opioid receptor mu 1-mediated [35S]GTP-gamma-S incorporation into CHO membrane preparations; format: functional
[2] = molecular target: Kappa-type opioid receptor (Cavia porcellus, UniProt P41144); test: Displacement of 3H-U-69,593 from Opioid receptor kappa 1 in guinea pig cerebellum preparation; format: tissue-based
[3] = molecular target: Delta-type opioid receptor (Homo sapiens, UniProt P41143); test: Displacement of [3H]diprenorphine from human Opioid receptor delta 1 epressing HEK293 cells; format: cell-based
Procedure, shortened: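 Human DOR-1 stably transfected into HEK-293 cells; competition binding against 3H-diprenorphine. Mean ± SD of duplicate measurements.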

Mu-type opioid receptor [4] = molecular target: T1, Mu-type opioid receptor; test: Displacement of [3H]DAMGO from human Opioid receptor mu 1 expressing CHO cells; format: cell-based
[5] = molecular target: Opioid receptors; mu & delta (Homo sapiens) (UniProt P41143+P35372); test: Relative affinity for delta and mu opioid receptors; format: protein assay
[6] = molecular target: Opioid receptors; mu & kappa (Homo sapiens) (UniProt P41145+P35372); test: Relative affinity for kappa 1 and mu opioid receptors; format: protein assay
Procedure, shortened: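 Ratio of Ki at KOR, from 3H-U-69,593 competition in guinea pig cerebellum, to Ki at MOR, from 3H-DAMGO competition on hMOR-1 in CHO cells.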

Mu-type opioid receptor [7] = molecular target: T1, Mu-type opioid receptor; test: Specific binding of GTP-gamma -35S to G proteins in CHO membrane preparation stably transfected with human Opioid receptor mu 1 in the presence of GDP and 10 uM compound; format: cell membranes
Procedure, shortened: (§1)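 Human MOR-1 stably transfected into CHO cells; membrane preparations incubated with GDP and test compound at 10 µM. Specific [35S]GTP-γ-S binding to G proteins is expressed as a percentage of DAMGO-induced specific binding. Mean ± SD of quadruplicate measurements.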

Mu-type opioid receptor [8] = molecular target: T1, Mu-type opioid receptor; test: Compound tested at 10 uM for the ability to induce Opioid receptor mu 1-mediated binding of [35S]GTP-gamma-S to G proteins in CHO membrane preparations; format: functional, cell membranes; procedure, shortened: as §1

Sequence of Opioid receptors; mu & kappa (Homo sapiens) (P35372 whole entry, looked up): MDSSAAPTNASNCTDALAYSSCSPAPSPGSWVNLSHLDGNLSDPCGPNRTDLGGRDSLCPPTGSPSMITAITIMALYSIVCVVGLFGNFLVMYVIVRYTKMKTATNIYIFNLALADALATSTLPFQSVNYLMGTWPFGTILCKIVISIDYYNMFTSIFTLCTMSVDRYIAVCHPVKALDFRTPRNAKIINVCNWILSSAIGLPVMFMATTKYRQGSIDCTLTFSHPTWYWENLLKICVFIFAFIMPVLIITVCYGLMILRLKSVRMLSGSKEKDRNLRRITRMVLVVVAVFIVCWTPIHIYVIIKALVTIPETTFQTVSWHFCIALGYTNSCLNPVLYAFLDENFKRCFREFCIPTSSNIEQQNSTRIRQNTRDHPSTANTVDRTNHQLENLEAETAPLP
Sequence of Opioid receptors; mu & kappa (Homo sapiens) (P41145 whole entry, looked up): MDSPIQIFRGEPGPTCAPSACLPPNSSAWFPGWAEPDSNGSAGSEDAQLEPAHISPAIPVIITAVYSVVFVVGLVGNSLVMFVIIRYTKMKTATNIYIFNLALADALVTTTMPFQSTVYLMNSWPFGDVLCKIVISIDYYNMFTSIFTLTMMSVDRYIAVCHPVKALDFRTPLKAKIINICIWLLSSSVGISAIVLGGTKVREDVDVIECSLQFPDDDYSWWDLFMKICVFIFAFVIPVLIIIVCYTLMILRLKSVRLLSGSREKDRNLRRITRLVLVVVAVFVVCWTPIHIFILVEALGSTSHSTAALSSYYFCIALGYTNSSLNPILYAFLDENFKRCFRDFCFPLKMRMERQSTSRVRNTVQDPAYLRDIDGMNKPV
T1 sequence (P35372 whole entry): as the sequence (P35372 whole entry, looked up) above
Sequence of Opioid receptors; mu & delta (Homo sapiens) (P35372 whole entry, looked up): as above
Sequence of Opioid receptors; mu & delta (Homo sapiens) (P41143 whole entry, looked up): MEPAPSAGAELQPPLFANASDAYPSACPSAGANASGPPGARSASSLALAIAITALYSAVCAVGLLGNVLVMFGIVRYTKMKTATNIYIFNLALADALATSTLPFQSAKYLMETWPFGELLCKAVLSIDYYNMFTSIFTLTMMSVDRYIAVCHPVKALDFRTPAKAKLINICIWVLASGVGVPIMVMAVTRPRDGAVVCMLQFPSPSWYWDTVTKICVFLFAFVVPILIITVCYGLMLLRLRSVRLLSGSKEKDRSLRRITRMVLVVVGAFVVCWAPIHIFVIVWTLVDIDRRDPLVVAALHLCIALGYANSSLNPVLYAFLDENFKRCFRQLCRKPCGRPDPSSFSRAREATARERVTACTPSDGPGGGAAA
Sequence of Kappa-type opioid receptor (P41144 whole entry): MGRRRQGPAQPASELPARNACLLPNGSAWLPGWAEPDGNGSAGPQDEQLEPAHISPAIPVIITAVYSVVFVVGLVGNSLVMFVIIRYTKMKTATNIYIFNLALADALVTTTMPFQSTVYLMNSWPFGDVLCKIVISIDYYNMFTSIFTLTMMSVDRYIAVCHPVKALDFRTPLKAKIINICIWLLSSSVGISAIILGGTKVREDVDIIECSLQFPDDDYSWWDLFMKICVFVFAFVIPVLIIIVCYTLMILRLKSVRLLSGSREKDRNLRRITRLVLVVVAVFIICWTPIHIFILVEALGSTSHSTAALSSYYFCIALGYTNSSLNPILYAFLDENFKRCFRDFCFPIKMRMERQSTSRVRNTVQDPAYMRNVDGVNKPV
Sequence of Delta-type opioid receptor (P41143 whole entry): as the sequence (P41143 whole entry, looked up) above

Row | SMILES | GTP-gamma35S bound (Mu-type opioid receptor [1]) [%] | Ki [2] [µM] | Ki [3] [µM] | Ki (Mu-type opioid receptor [4]) [µM] | Ratio [5] | Ratio [6] | GTP-gamma35S bound (Mu-type opioid receptor [7]) [%] | EC50 (Mu-type opioid receptor [8]) [µM] | Ki ([3]; hek293) [µM] | Ki (Mu-type opioid receptor [4]; cho) [µM]
1 | Cc1cc(O)cc(C)c1C[C@H](N)[C@@H](O)C/C=C/[C@H](O)[C@@H](Cc1ccccc1)C(=O)N[C@@H](Cc1ccccc1)C(N)=O | 35 | 0.022 | 0.04 | 0.00017 | 230 | 130 |  |  |  | 
2 | Cc1cc(O)cc(C)c1C[C@H](N)[C@H](O)C/C=C/[C@H](O)[C@@H](Cc1ccccc1)C(=O)N[C@@H](Cc1ccccc1)C(N)=O | 14 | 0.015 | 0.046 | 0.0012 | 38 | 13 |  |  |  | 
3 | Cc1cc(O)cc(C)c1C[C@H](N)[C@@H](O)C/C=C/[C@H](O)[C@@H](Cc1ccccc1)C(=O)N[C@H](CO)Cc1ccccc1 | 44 | 0.069 | 0.054 | 0.00016 | 340 | 430 |  |  |  | 
4 | Cc1cc(O)cc(C)c1C[C@H](N)[C@@H](O)C/C=C/[C@H](O)[C@@H](Cc1ccccc1)C(=O)O[C@@H](Cc1ccccc1)C(N)=O | 47 | 0.126 | 0.021 |  | 46 | 280 |  |  |  | 
5 | Cc1cc(O)cc(C)c1C[C@H](N)[C@@H](O)C/C=C/[C@H](O)[C@@H](Cc1ccccc1)C(=O)O[C@H](CO)Cc1ccccc1 |  | 0.085 | 0.017 | 0.00044 | 39 | 190 | 62 |  |  | 
6 | Cc1cc(O)cc(C)c1C[C@H](N)[C@H](O)C/C=C/[C@@H](O)[C@@H](Cc1ccccc1)C(=O)N[C@@H](Cc1ccccc1)C(N)=O | 43 | 0.025 | 0.085 | 0.0016 | 53 | 16 |  |  |  | 
7 | Cc1cc(O)cc(C)c1C[C@H](N)[C@@H](O)C/C=C/[C@@H](O)[C@H](Cc1ccccc1)C(=O)NCCc1ccccc1 | 52 | 0.06 | 0.119 | 0.00064 | 190 | 94 |  |  |  | 
8 | Cc1cc(O)cc(C)c1C[C@H](N)[C@@H](O)C/C=C/[C@H](O)[C@@H](Cc1ccccc1)C(=O)NCCc1ccccc1 | 40 | 0.042 | 0.099 | 0.00029 | 340 | 140 |  |  |  | 
9 | Cc1cc(O)cc(C)c1C[C@H](N)[C@@H](O)C/C=C/[C@@H](O)[C@@H](Cc1ccccc1)C(=O)NCCc1ccccc1 | 48 | 0.064 | 0.026 | 0.00037 | 70 | 170 |  |  |  | 
10 | NC(=O)[C@H](Cc1ccccc1)NC(=O)[C@H](Cc1ccccc1)NC(=O)[C@@H]1CCCN1C(=O)[C@@H](N)Cc1ccccc1 |  | 10.4 |  |  |  |  |  | 0.031 | […] | 0.00069
11 | Cc1cc(O)cc(C)c1C[C@H](N)[C@@H](O)C/C=C/[C@@H](O)[C@@H](Cc1ccccc1)C(=O)N[C@@H](Cc1ccccc1)C(N)=O | 75 | 0.021 | 0.036 | 0.00042 | 86 | 49 |  | 0.0079 |  | 
12 | Cc1cc(O)cc(C)c1C[C@H](N)[C@H](O)C/C=C/[C@H](O)[C@@H](Cc1ccccc1)C(=O)NCCc1ccccc1 | 49 | 0.051 | 0.123 | 0.00024 | 510 | 210 |  | 0.049 |  | 
13 | Cc1cc(O)cc(C)c1C[C@H](N)[C@@H](O)C/C=C/[C@H](O)[C@@H](Cc1ccccc1)C(=O)OCCc1ccccc1 | 79 |  | 0.056 | 0.00024 |  |  |  | 0.0042 |  | 
14 | Cc1cc(O)cc(C)c1C[C@H](N)[C@H](O)C/C=C/[C@@H](O)[C@@H](Cc1ccccc1)C(=O)NCCc1ccccc1 | 27 | 0.069 | 0.066 | 0.00072 | 91 | 96 |  |  |  | 
15 | NC(=O)[C@H](Cc1ccccc1)NC(=O)[C@H](Cc1ccccc1)NC(=O)[C@H]1CCCN1C(=O)[C@@H](N)Cc1ccccc1 | 100 |  |  |  | […] | […] |  |  |  | 
16 | Cc1cc(O)cc(C)c1C[C@H](N)[C@@H](O)C/C=C/[C@@H](O)[C@H](Cc1ccccc1)C(=O)N[C@@H](Cc1ccccc1)C(N)=O | 32 | 0.05 | 0.23 | 0.0012 | 190 | 41 |  |  |  | 
